Test results: ChEMBL document CHEMBL1132565 (J Med Chem, 1999)
The source made the active and inactive calls.

How the values were obtained:
[1] = Half-life time of enzymatic breakdown in mouse brain.; format: ADME
Summary of the method: (§1)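 Methanol added to stop each sample, followed by centrifugation. Residual activity in the supernatant was bioassayed on GPI or MVD and expressed as % of time-0 recovery. Three experiments.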

[2] = Half-life time of enzymatic breakdown in mouse liver.; format: ADME; summary of the method: as §1
Cavia porcellus = organism: Cavia porcellus; assay: In vitro concentration required to inhibit electrically evoked twitch in isolated guinea pig ileum.; format: functional
Summary of the method: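 Myenteric plexus-longitudinal muscle strips from male guinea pig small intestine, field-stimulated with supramaximal bipolar rectangular pulses. Inhibition of the electrically evoked twitch measured. IC50 taken from concentration-response curves, at least six tissues.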

Mus musculus [3] = organism: Mus musculus; assay: In vitro concentration required to inhibit electrically evoked twitch in isolated mouse vas deferens.; format: functional
Summary of the method: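 Mouse vas deferens field-stimulated with supramaximal bipolar rectangular pulses. Inhibition of the electrically evoked twitch measured. IC50 taken from concentration-response curves, at least six tissues.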

[4] = molecular target: Delta-type opioid receptor (Mus musculus, UniProt P32300); assay: Displacement of [3H]NLT from Opioid receptor delta 1 of adult male mouse brain.
Delta-type opioid receptor, sequence (P32300 whole entry): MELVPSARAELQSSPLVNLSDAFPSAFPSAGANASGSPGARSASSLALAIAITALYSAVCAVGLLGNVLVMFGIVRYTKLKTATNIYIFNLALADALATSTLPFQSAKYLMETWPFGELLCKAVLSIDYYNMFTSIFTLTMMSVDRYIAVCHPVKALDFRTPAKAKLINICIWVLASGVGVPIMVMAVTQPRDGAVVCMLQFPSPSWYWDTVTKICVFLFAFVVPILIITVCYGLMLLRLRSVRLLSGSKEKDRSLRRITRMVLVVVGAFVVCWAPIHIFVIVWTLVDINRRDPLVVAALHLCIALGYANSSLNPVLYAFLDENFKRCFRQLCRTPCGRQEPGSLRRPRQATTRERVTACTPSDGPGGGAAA

Mu-type opioid receptor = Mu-type opioid receptor (Mus musculus, UniProt P42866); assay: Displacement of [3H]-DAGO from Opioid receptor mu 1 of adult male mouse brain.; format: tissue-based
Mu-type opioid receptor, sequence (P42866 whole entry): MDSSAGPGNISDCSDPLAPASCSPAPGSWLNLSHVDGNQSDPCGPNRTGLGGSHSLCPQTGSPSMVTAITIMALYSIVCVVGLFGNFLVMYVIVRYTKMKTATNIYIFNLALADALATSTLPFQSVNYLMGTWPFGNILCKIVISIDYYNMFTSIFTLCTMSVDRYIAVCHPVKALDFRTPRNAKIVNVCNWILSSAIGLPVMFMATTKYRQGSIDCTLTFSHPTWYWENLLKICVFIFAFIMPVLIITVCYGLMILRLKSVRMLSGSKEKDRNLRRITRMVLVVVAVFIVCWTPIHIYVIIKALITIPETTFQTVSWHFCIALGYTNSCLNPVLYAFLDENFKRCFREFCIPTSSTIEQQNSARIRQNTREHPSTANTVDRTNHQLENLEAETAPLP
Summary of the method: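 Crude membranes from adult male Albino Swiss mouse brain, pre-incubated 30 min at 25 °C to remove endogenous opioids. Competition against [3H]DAGO 0.5 nM on 1 mg membrane protein in 50 mM Tris-HCl pH 7.4, 35 °C for 90 min. Nonspecific binding defined with 10 µM naloxone, 12 inhibitor concentrations. GF/B filtration and scintillation counting. Ki from competition curves, run in triplicate.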

Mus musculus [5] = assay: Antinociceptive activity after subcutaneous administration in mice was determined in analgesia hotplate test; format: functional
Summary of the method: (§2)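 Male CD-1 mice (25-30 g), peptide dissolved in sterile Ringer's solution and injected subcutaneously at 0.05 mL/10 g, 5-8 animals per dose. Hot plate at 55 °C, latency to back-paw licking or escape jump recorded. Cut-off 15 s. Mice not responding within 5 s before drug were excluded. Testing every 15 min for the first hour, then every 30 min. %MPE calculated. AD50 with 95% CL by Litchfield-Wilcox.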

Mus musculus [6] = assay: Antinociceptive activity after subcutaneous administration in mice; the highest dose tested, 100 uM/Kg, was unable to produce a significant analgesia.; format: functional, organism-based; summary of the method: as §2
Mus musculus [7] = assay: Antinociceptive activity after subcutaneous administration in mice.; format: functional; summary of the method: as §2
Mus musculus [8] = assay: Antinociceptive activity after subcutaneous administration in mice. p<0.05 vs dermorphin; format: functional; summary of the method: as §2

CC(C)[C@H](NC(=O)[C@H](CC(=O)O)NC(=O)[C@H](Cc1ccccc1)NC(=O)[C@@H](C)NC(=O)[C@@H](N)Cc1ccc(O)cc1)C(=O)N[C@H](C(=O)N[C@@H](CO)C(=O)OC[C@H]1O[C@H](O)[C@H](O)[C@@H](O)[C@@H]1O)C(C)C
half-life [1]: > 4 h
half-life [2]: 3 h
IC50 (Cavia porcellus): 1600 nM
IC50 (Mus musculus [3]): 3.1 nM
Ki [4]: 23 nM
Ki (Mu-type opioid receptor): 879 nM

C[C@H](NC(=O)[C@@H]1CCCN1C(=O)[C@H](Cc1ccc(O)cc1)NC(=O)CNC(=O)[C@H](Cc1ccccc1)NC(=O)[C@@H](C)NC(=O)[C@@H](N)Cc1ccc(O)cc1)C(=O)OC[C@H]1O[C@H](O)[C@H](O)[C@@H](O)[C@H]1O
IC50 (Cavia porcellus): 4 nM
AD50 (Mus musculus [5]): 1.1 µM/kg
IC50 (Mus musculus [3]): 55 nM
Ki [4]: 2850 nM
Ki (Mu-type opioid receptor): 2.5 nM

CC(C)[C@H](NC(=O)[C@H](CC(=O)O)NC(=O)[C@H](Cc1ccccc1)NC(=O)[C@@H](C)NC(=O)[C@@H](N)Cc1ccc(O)cc1)C(=O)N[C@H](C(=O)N[C@H](C)C(N)=O)C(C)C
AD50 (Mus musculus [6]): inactive

C[C@@H](NC(=O)[C@@H](N)Cc1ccc(O)cc1)C(=O)N[C@@H](Cc1ccccc1)C(=O)NCC(=O)N[C@@H](Cc1ccc(O)cc1)C(=O)N1CCC[C@H]1C(=O)N[C@@H](CO)C(N)=O [DERMORPHIN]
half-life [1]: 0.333 h
half-life [2]: 0.167 h
IC50 (Cavia porcellus): 1.5 nM
AD50 (Mus musculus [7]): 2.4 µM/kg
IC50 (Mus musculus [3]): 19 nM
Ki (Mu-type opioid receptor): 1.1 nM

CC(C)[C@H](NC(=O)[C@H](CC(=O)O)NC(=O)[C@H](Cc1ccccc1)NC(=O)[C@@H](C)NC(=O)[C@@H](N)Cc1ccc(O)cc1)C(=O)N[C@H](C(=O)N[C@@H](C)C(N)=O)C(C)C
IC50 (Cavia porcellus): > 2000 nM
IC50 (Mus musculus [3]): 6.9 nM
Ki [4]: 40 nM
Ki (Mu-type opioid receptor): 1900 nM

CC(C)[C@H](NC(=O)[C@H](CC(=O)O)NC(=O)[C@H](Cc1ccccc1)NC(=O)[C@@H](C)NC(=O)[C@@H](N)Cc1ccc(O)cc1)C(=O)N[C@H](C(=O)NCC(N)=O)C(C)C [DELTORPHIN C]
half-life [1]: 4 h
half-life [2]: 1.83 h
IC50 (Cavia porcellus): 1240 nM
AD50 (Mus musculus [7]): 87 µM/kg
IC50 (Mus musculus [3]): 0.2 nM
Ki (Mu-type opioid receptor): 1980 nM

CC(=O)O[C@H]1[C@H](O)[C@@H](O)[C@@H](O)O[C@@H]1COC(=O)[C@H](CO)NC(=O)[C@@H]1CCCN1C(=O)[C@H](Cc1ccc(O)cc1)NC(=O)CNC(=O)[C@H](Cc1ccccc1)NC(=O)[C@@H](C)NC(=O)[C@@H](N)Cc1ccc(O)cc1
half-life [1]: 1.5 h
half-life [2]: 1 h
IC50 (Cavia porcellus): 8.2 nM
AD50 (Mus musculus [7]): 4.6 µM/kg
IC50 (Mus musculus [3]): 18 nM

CC(C)[C@H](NC(=O)[C@H](CC(=O)O)NC(=O)[C@H](Cc1ccccc1)NC(=O)[C@@H](C)NC(=O)[C@@H](N)Cc1ccc(O)cc1)C(=O)N[C@H](C(=O)N[C@H](C)C(=O)O[C@H]1O[C@H](O)[C@H](O)[C@@H](O)[C@H]1O)C(C)C
AD50 (Mus musculus [5]): 19 µM/kg

C[C@H](NC(=O)[C@@H]1CCCN1C(=O)[C@H](Cc1ccc(O)cc1)NC(=O)CNC(=O)[C@H](Cc1ccccc1)NC(=O)[C@@H](C)NC(=O)[C@@H](N)Cc1ccc(O)cc1)C(N)=O
IC50 (Cavia porcellus): 1.6 nM
IC50 (Mus musculus [3]): 24 nM
Ki [4]: 1110 nM
Ki (Mu-type opioid receptor): 1.2 nM

CC(=O)O[C@H]1[C@@H](OC(=O)[C@@H](C)NC(=O)[C@@H](NC(=O)[C@@H](NC(=O)[C@H](CC(=O)O)NC(=O)[C@H](Cc2ccccc2)NC(=O)[C@@H](C)NC(=O)[C@@H](N)Cc2ccc(O)cc2)C(C)C)C(C)C)O[C@H](O)[C@H](O)[C@H]1O
AD50 (Mus musculus [5]): 61 µM/kg

CC(=O)O[C@H]1[C@H](O)[C@@H](O)[C@@H](O)O[C@@H]1COC(=O)[C@@H](CO)NC(=O)[C@@H](NC(=O)[C@@H](NC(=O)[C@H](CC(=O)O)NC(=O)[C@H](Cc1ccccc1)NC(=O)[C@@H](C)NC(=O)[C@@H](N)Cc1ccc(O)cc1)C(C)C)C(C)C
AD50 (Mus musculus [7]): 70 µM/kg

CC(C)[C@H](NC(=O)[C@H](CC(=O)O)NC(=O)[C@H](Cc1ccccc1)NC(=O)[C@@H](C)NC(=O)[C@@H](N)Cc1ccc(O)cc1)C(=O)N[C@H](C(=O)N[C@@H](CO)C(N)=O)C(C)C
IC50 (Cavia porcellus): 1400 nM
IC50 (Mus musculus [3]): 4.3 nM
Ki [4]: 30 nM
Ki (Mu-type opioid receptor): 1100 nM

C[C@@H](NC(=O)[C@@H](N)Cc1ccc(O)cc1)C(=O)N[C@@H](Cc1ccccc1)C(=O)NCC(=O)N[C@@H](Cc1ccc(O)cc1)C(=O)N1CCC[C@H]1C(=O)N[C@@H](CO)C(=O)OC[C@H]1O[C@H](O)[C@H](O)[C@@H](O)[C@@H]1O
half-life [1]: 0.633 h
half-life [2]: 0.5 h
IC50 (Cavia porcellus): 3.5 nM
AD50 (Mus musculus [5]): 1.4 µM/kg
IC50 (Mus musculus [3]): 40 nM

CC(C)[C@H](NC(=O)[C@H](CC(=O)O)NC(=O)[C@H](Cc1ccccc1)NC(=O)[C@@H](C)NC(=O)[C@@H](N)Cc1ccc(O)cc1)C(=O)N[C@H](C(=O)N[C@H](CO)C(=O)OC[C@H]1O[C@H](O)[C@H](O)[C@@H](O)[C@@H]1O)C(C)C
AD50 (Mus musculus [5]): 44 µM/kg

CC(=O)O[C@H]1[C@H](O)[C@@H](O)[C@@H](O)O[C@@H]1COC(=O)[C@H](CO)NC(=O)[C@@H](NC(=O)[C@@H](NC(=O)[C@H](CC(=O)O)NC(=O)[C@H](Cc1ccccc1)NC(=O)[C@@H](C)NC(=O)[C@@H](N)Cc1ccc(O)cc1)C(C)C)C(C)C
half-life [1]: > 4 h
half-life [2]: 4 h
IC50 (Cavia porcellus): 1900 nM
IC50 (Mus musculus [3]): 2.7 nM
Ki [4]: 28 nM
Ki (Mu-type opioid receptor): 1920 nM

CC(=O)O[C@@H]1[C@H](O)[C@@H](O)[C@@H](O)O[C@@H]1COC(=O)[C@H](C)NC(=O)[C@@H]1CCCN1C(=O)[C@H](Cc1ccc(O)cc1)NC(=O)CNC(=O)[C@H](Cc1ccccc1)NC(=O)[C@@H](C)NC(=O)[C@@H](N)Cc1ccc(O)cc1
IC50 (Cavia porcellus): 6 nM
AD50 (Mus musculus [7]): 6.6 µM/kg
IC50 (Mus musculus [3]): 65 nM
Ki [4]: > 5000 nM
Ki (Mu-type opioid receptor): 11.2 nM

CC(=O)O[C@H]1[C@@H](OC(=O)[C@H](C)NC(=O)[C@@H](NC(=O)[C@@H](NC(=O)[C@H](CC(=O)O)NC(=O)[C@H](Cc2ccccc2)NC(=O)[C@@H](C)NC(=O)[C@@H](N)Cc2ccc(O)cc2)C(C)C)C(C)C)O[C@H](O)[C@H](O)[C@H]1O
IC50 (Cavia porcellus): > 2000 nM
IC50 (Mus musculus [3]): 43 nM
Ki [4]: 160 nM
Ki (Mu-type opioid receptor): 2830 nM

CC(C)[C@H](NC(=O)[C@H](CC(=O)O)NC(=O)[C@H](Cc1ccccc1)NC(=O)[C@@H](C)NC(=O)[C@@H](N)Cc1ccc(O)cc1)C(=O)N[C@H](C(=O)N[C@@H](C)C(=O)O[C@H]1O[C@H](O)[C@H](O)[C@@H](O)[C@H]1O)C(C)C
IC50 (Cavia porcellus): > 2000 nM
IC50 (Mus musculus [3]): 36 nM
Ki [4]: 176 nM
Ki (Mu-type opioid receptor): 1590 nM

C[C@@H](NC(=O)[C@@H](N)Cc1ccc(O)cc1)C(=O)N[C@@H](Cc1ccccc1)C(=O)NCC(=O)N[C@@H](Cc1ccc(O)cc1)C(=O)N1C[C@H](O)C[C@H]1C(=O)N[C@@H](CCCCN)C(N)=O
half-life [1]: 0.5 h
half-life [2]: 0.333 h
IC50 (Cavia porcellus): 2.1 nM
AD50 (Mus musculus [8]): 0.9 µM/kg
IC50 (Mus musculus [3]): 35 nM
Ki [4]: 1410 nM
Ki (Mu-type opioid receptor): 0.5 nM
